# Source: ChEMBL document CHEMBL5143562, “α-Synuclein Aggregation Inhibitory Prunolides and a Dibrominated β-Carboline Sulfamate from the Ascidian Synoicum prunum” (J Nat Prod, 2022)
# Calls of active or inactive are those of the source. No cut-off for these calls is given here.
# Target: Alpha-synuclein (Homo sapiens) (UniProt P37840)
# Test: Inhibition of alpha-Synuclein (unknown origin) aggregation at compound to protein molar ratio of 1:1 incubated for 36 hrs under shaking condition and measured every 6 hrs by Thioflavin T based fluorescence assay relative to control
# Settings: concentration not given here
# In short: (§1)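 Wells held 80 µM α-syn, 50 µM ThT (from 5 mM stock in glycine-NaOH pH 8.0), 80–400 µM compound, saline Tris buffer and a teflon ball. Shaken at 100 rpm, 37 °C, 36 h. Fluorescence (ex 460/em 500 nm) read every 6 h, triplicates. Protein-only wells set 100% aggregation. Percent inhibition taken at end; t50 is the shift in h of the aggregation midpoint.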
row,SMILES,inhibition
1,O=C1C=C(c2ccc(O)cc2)[C@]2(O1)O[C@]1(OC(=O)C=C1c1ccc(O)cc1)C(c1ccc(O)cc1)=C2c1ccc(O)cc1,60%

# Target: Alpha-synuclein (Homo sapiens) (UniProt P37840)
# Test: Binding affinity to alpha-Synuclein (unknown origin) at compound to protein molar ratio of 5:1 incubated for 3 hrs by mass spectroscopy analysis
# Settings: not given
# In short: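 α-Syn (10 µM) in 10 mM ammonium acetate. Compound (100 µM, in methanol) added at 5:1 ligand:protein and kept 3 h at rt. Positive-mode HRESIMS, calibrated with sodium trifluoroacetate. Spectra inspected for extra peaks of protein–ligand complexes; scored yes/no.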
row,SMILES,Activity
1,O=C1C=C(c2cc(Br)c(O)c(Br)c2)[C@]2(O1)O[C@]1(OC(=O)C=C1c1cc(Br)c(O)c(Br)c1)C(c1ccc(O)c(Br)c1)=C2c1ccc(O)cc1,Active
2,O=C1C=C(c2cc(Br)c(O)c(Br)c2)[C@]2(O1)O[C@]1(OC(=O)C=C1c1ccc(O)cc1)C(c1ccc(O)c(Br)c1)=C2c1ccc(O)cc1,Active
3,O=C1C=C(c2ccc(O)cc2)[C@]2(O1)O[C@]1(OC(=O)C=C1c1ccc(O)cc1)C(c1ccc(O)cc1)=C2c1ccc(O)cc1,Active
4,O=C(O[C@@H]1Cc2c(O)cc(O)cc2O[C@@H]1c1cc(O)c(O)c(O)c1)c1cc(O)c(O)c(O)c1,Active
5,O=C1C=C(c2ccc(O)c(Br)c2)[C@]2(O1)O[C@]1(OC(=O)C=C1c1ccc(O)c(Br)c1)C(c1ccc(O)c(Br)c1)=C2c1ccc(O)c(Br)c1,Active

# Target: Alpha-synuclein (Homo sapiens) (UniProt P37840)
# Test: Inhibition of alpha-Synuclein (unknown origin) aggregation assessed as time difference in midpoint of aggregation at compound to protein molar ratio of 1:1 incubated for 36 hrs under shaking condition and measured every 6 hrs by Thioflavin T based fluorescence assay relative to control
# Settings: not given
# In short: as §1
row,SMILES,TIME
1,O=C1C=C(c2ccc(O)cc2)[C@]2(O1)O[C@]1(OC(=O)C=C1c1ccc(O)cc1)C(c1ccc(O)cc1)=C2c1ccc(O)cc1,6.2 h
2,O=C(O[C@@H]1Cc2c(O)cc(O)cc2O[C@@H]1c1cc(O)c(O)c(O)c1)c1cc(O)c(O)c(O)c1,9.4 h

# Target: Alpha-synuclein (Homo sapiens) (UniProt P37840)
# Test: Inhibition of alpha-Synuclein (unknown origin) aggregation at compound to protein molar ratio of 5:1 incubated for 36 hrs under shaking condition and measured every 6 hrs by Thioflavin T based fluorescence assay relative to control
# Settings: concentration not given here
# In short: as §1
row,SMILES,inhibition
1,O=C1C=C(c2ccc(O)cc2)[C@]2(O1)O[C@]1(OC(=O)C=C1c1ccc(O)cc1)C(c1ccc(O)cc1)=C2c1ccc(O)cc1,75.2%
2,O=C(O[C@@H]1Cc2c(O)cc(O)cc2O[C@@H]1c1cc(O)c(O)c(O)c1)c1cc(O)c(O)c(O)c1,98.9%

# Target: Alpha-synuclein (Homo sapiens) (UniProt P37840)
# Test: Inhibition of alpha-Synuclein (unknown origin) aggregation assessed as times difference in midpoint of aggregation at compound to protein molar ratio of 5:1 incubated for 36 hrs under shaking condition and measured every 6 hrs by Thioflavin T based fluorescence assay relative to control
# Settings: not given
# In short: as §1
row,SMILES,TIME
1,O=C1C=C(c2ccc(O)cc2)[C@]2(O1)O[C@]1(OC(=O)C=C1c1ccc(O)cc1)C(c1ccc(O)cc1)=C2c1ccc(O)cc1,14.5 h
2,O=C(O[C@@H]1Cc2c(O)cc(O)cc2O[C@@H]1c1cc(O)c(O)c(O)c1)c1cc(O)c(O)c(O)c1,11.1 h

# Tested on: not listed separately
# Test: Toxicity in mouse primary midbrain culture assessed as change in tyrosine hydroxylase positive dopamine neuron at 0.5 uM
# Format: tissue-based
# Settings: not given
# In short: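 Primary embryonic mouse midbrain cultures given sonicated mouse α-syn PFFs (2.5 µg/mL final) on DIV8. Compound, 0.1% DMSO vehicle or 50 ng/mL GDNF added ~15 min later. Fixed DIV15, immunostained for TH and pSer129-α-syn, DAPI nuclei. Nine fields per well imaged at 10×. TH+ neurons with/without pSyn aggregates counted. ≥3 independent cultures, ≥3 wells each. Randomized-block ANOVA with Benjamini-Krieger-Yekutieli correction, mean ± SD.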
row,SMILES,Activity
1,O=C1C=C(c2ccc(O)cc2)[C@]2(O1)O[C@]1(OC(=O)C=C1c1ccc(O)cc1)C(c1ccc(O)cc1)=C2c1ccc(O)cc1,Non-Toxic

# Tested on: Staphylococcus aureus
# Test: Antibacterial activity against methicillin-sensitive Staphylococcus aureus ATCC 25923 assessed as inhibition of bacterial growth measured after 18 hrs by resazurin based fluorescent plate reader
# Format: functional, organism-based
# Settings: ATCC 25923, 18 h
# In short: (§2)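 Broth microdilution in lysogeny broth; overnight culture (16-18 h, 37.5 °C) adjusted to 5 × 10^5 CFU/mL inoculum. DMSO stocks serially diluted 1:2 (ten-fold series); fusidic acid positive and 5% DMSO negative controls. Plates shaken at 100 rpm, 18 h at 37.5 °C, then 704 µM resazurin added (stock), further 1 h; fluorescence ex 544/em 590 nm.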
row,SMILES,IC50
1,O=C1C=C(c2cc(Br)c(O)c(Br)c2)[C@]2(O1)O[C@]1(OC(=O)C=C1c1cc(Br)c(O)c(Br)c1)C(c1ccc(O)c(Br)c1)=C2c1ccc(O)cc1,12.2 µM
2,O=C1C=C(c2cc(Br)c(O)c(Br)c2)[C@]2(O1)O[C@]1(OC(=O)C=C1c1ccc(O)cc1)C(c1ccc(O)c(Br)c1)=C2c1ccc(O)cc1,> 10 µM
3,O=C1C=C(c2ccc(O)cc2)[C@]2(O1)O[C@]1(OC(=O)C=C1c1ccc(O)cc1)C(c1ccc(O)cc1)=C2c1ccc(O)cc1,> 10 µM

# Tested on: Staphylococcus aureus
# Test: Antibacterial activity against methicillin-resistant Staphylococcus aureus ATCC 43300 assessed as inhibition of bacterial growth measured after 18 hrs by resazurin based fluorescent plate reader
# Format: functional, organism-based
# Settings: ATCC 43300, 18 h
# In short: as §2
row,SMILES,IC50
1,O=C1C=C(c2cc(Br)c(O)c(Br)c2)[C@]2(O1)O[C@]1(OC(=O)C=C1c1cc(Br)c(O)c(Br)c1)C(c1ccc(O)c(Br)c1)=C2c1ccc(O)cc1,11.6 µM
2,O=C1C=C(c2cc(Br)c(O)c(Br)c2)[C@]2(O1)O[C@]1(OC(=O)C=C1c1ccc(O)cc1)C(c1ccc(O)c(Br)c1)=C2c1ccc(O)cc1,> 10 µM
3,O=C1C=C(c2ccc(O)cc2)[C@]2(O1)O[C@]1(OC(=O)C=C1c1ccc(O)cc1)C(c1ccc(O)cc1)=C2c1ccc(O)cc1,> 10 µM

# Tested on: Plasmodium falciparum
# Test: Antiplasmodial activity against Plasmodium falciparum 3D7 assessed as inhibition of parasite growth incubated for 72 hrs by DAPI staining based confocal microscopic analysis
# Format: functional, organism-based
# Settings: 3D7, 72 h
# In short: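 P. falciparum 3D7 in imaging plates, 2% parasitemia, 0.3% hematocrit, 16-point dilution series 0.4 nM–40 µM (N=2), 72 h at 37 °C under 5% O2/5% CO2/90% N2. DAPI stain, confocal imaging. Percent inhibition normalised to in-plate 5 µM puromycin (positive) and 0.4% DMSO (negative) controls. IC50 from sigmoidal nonlinear regression.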
row,SMILES,IC50
1,O=C(O)c1cc2c([nH]c3ccc(Br)cc32)c(C(=O)c2cn(S(=O)(=O)O)c3ccc(Br)cc23)n1,15.1 µM
2,O=C1C=C(c2ccc(O)cc2)[C@]2(O1)O[C@]1(OC(=O)C=C1c1ccc(O)cc1)C(c1ccc(O)cc1)=C2c1ccc(O)cc1,5.1 µM

# Tested on: not listed separately
# Test: Selectivity index, ratio of IC50 for cytotoxicity against human HEK293 cells to IC50 for antiplasmodial activity against Plasmodium falciparum 3D7
# Format: toxicity, cell-based
# Settings: read-out: Ratio IC50
row,SMILES,selectivity ratio
1,O=C(O)c1cc2c([nH]c3ccc(Br)cc32)c(C(=O)c2cn(S(=O)(=O)O)c3ccc(Br)cc23)n1,2.66
2,O=C1C=C(c2ccc(O)cc2)[C@]2(O1)O[C@]1(OC(=O)C=C1c1ccc(O)cc1)C(c1ccc(O)cc1)=C2c1ccc(O)cc1,7.6

# Tested on: HEK293
# Test: Cytotoxicity against human HEK293 cells measured after 72 hrs by resazurin assay
# Format: toxicity, cell-based
# Settings: hek293, 72 h
# In short: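 HEK293 cells, 2000 per well, exposed to compound for 72 h at 37 °C. Medium then swapped for 44 µM resazurin for 6 h and fluorescence read. Viability referenced to 40 µM puromycin (positive) and 0.4% DMSO (negative). IC50 by curve fitting.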
row,SMILES,Activity
1,O=C(O)c1cc2c([nH]c3ccc(Br)cc32)c(C(=O)c2cn(S(=O)(=O)O)c3ccc(Br)cc23)n1,Toxic
2,O=C1C=C(c2ccc(O)cc2)[C@]2(O1)O[C@]1(OC(=O)C=C1c1ccc(O)cc1)C(c1ccc(O)cc1)=C2c1ccc(O)cc1,Toxic
